Experimental data reported in ChEMBL document CHEMBL1255334.
Calls of active or inactive are those of the source. No cut-off for these calls is given here.

What was measured:
Assay type in all cases: functional, organism-based
[1] = system: Mycobacterium tuberculosis; assay: Antibacterial activity against Mycobacterium tuberculosis containing PZase Tyr(103)>His mutant assessed as at 100 mg/liter
Outline: (§1)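 Clinical M. tuberculosis isolates first grown on Löwenstein-Jensen medium 3 to 4 weeks at 37°C. Radiometric BACTEC 460 test in acidified PZA test medium. Inoculum: ~McFarland 1 suspension grown in 12B medium until growth index (GI) >300. Paired vials per strain: drug-free control and PZA 100 mg/liter. Read when control GI reached 200. Resistant if PZA-vial GI >11% of control GI, susceptible if <9%.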

[2] = system: Mycobacterium tuberculosis; assay: Antibacterial activity against Mycobacterium tuberculosis containing PZase Ile(90)>Ser mutant assessed as at 100 mg/liter; outline: as §1
[3] = system: Mycobacterium tuberculosis; assay: Antibacterial activity against Mycobacterium tuberculosis containing PZase Trp(68)>Arg mutant assessed as at 100 mg/liter; outline: as §1
[4] = system: Mycobacterium tuberculosis; assay: Antibacterial activity against Mycobacterium tuberculosis containing PZase Ser(67)>Pro mutant assessed as at 100 mg/liter; outline: as §1
[5] = system: Mycobacterium tuberculosis; assay: Antibacterial activity against Mycobacterium tuberculosis containing PZase Ser(65)>Ser frameshift mutant assessed as at 100 mg/liter; outline: as §1
[6] = system: Mycobacterium tuberculosis; assay: Antibacterial activity against Mycobacterium tuberculosis containing pncA gene with C(174)>G mutation assessed as at 100 mg/liter; outline: as §1
[7] = system: Mycobacterium tuberculosis; assay: Antibacterial activity against Mycobacterium tuberculosis containing PZase Phe(58)>Leu mutant assessed as at 100 mg/liter; outline: as §1
[8] = system: Mycobacterium tuberculosis; assay: Antibacterial activity against Mycobacterium tuberculosis containing PZase Pro(54)>Leu mutant assessed as at 100 mg/liter; outline: as §1
[9] = system: Mycobacterium tuberculosis; assay: Antibacterial activity against Mycobacterium tuberculosis containing PZase Pro(54)>Ser mutant assessed as at 100 mg/liter; outline: as §1
[10] = system: Mycobacterium tuberculosis; assay: Antibacterial activity against Mycobacterium tuberculosis containing PZase His(51)>Gln mutant assessed as at 100 mg/liter; outline: as §1
[11] = system: Mycobacterium tuberculosis; assay: Antibacterial activity against Mycobacterium tuberculosis containing PZase Thr(47)>Ala mutant assessed as at 100 mg/liter; outline: as §1
[12] = system: Mycobacterium tuberculosis; assay: Antibacterial activity against Mycobacterium tuberculosis containing PZase Ile(6)>Thr mutant assessed as at 100 mg/liter; outline: as §1
[13] = system: Mycobacterium tuberculosis; assay: Antibacterial activity against Mycobacterium tuberculosis containing pncA gene with A(-11)>G mutation assessed as at 100 mg/liter; outline: as §1
[14] = system: Mycobacterium tuberculosis; assay: Antibacterial activity against Mycobacterium tuberculosis containing PZase Ser(65)>Ser mutant assessed as at 100 mg/liter; outline: as §1
[15] = system: Mycobacterium tuberculosis; assay: Antibacterial activity against Mycobacterium tuberculosis containing pncA gene with G insertion between nucleotide -33 and -32 assessed as at 100 mg/liter; outline: as §1
[16] = system: Mycobacterium tuberculosis; assay: Antibacterial activity against Mycobacterium tuberculosis containing pncA gene with C insertion between nucleotide -3 and -2 assessed as at 100 mg/liter; outline: as §1
[17] = system: Mycobacterium tuberculosis; assay: Antibacterial activity against Mycobacterium tuberculosis containing PZase Val(155)>Gly mutant assessed as at 100 mg/liter; outline: as §1
[18] = system: Mycobacterium tuberculosis; assay: Antibacterial activity against Mycobacterium tuberculosis containing PZase Leu(172)>Pro mutant assessed as at 100 mg/liter; outline: as §1
[19] = system: Mycobacterium tuberculosis; assay: Antibacterial activity against Mycobacterium tuberculosis containing PZase Met(175)>Thr mutant assessed as at 100 mg/liter; outline: as §1
[20] = system: Mycobacterium tuberculosis; assay: Antibacterial activity against Mycobacterium tuberculosis containing PZase with In-frame insertion between amino acids 148 and 149 assessed as at 100 mg/liter; outline: as §1
[21] = system: Mycobacterium tuberculosis; assay: Antibacterial activity against Mycobacterium tuberculosis containing PZase Thr(142)>Lys mutant assessed as at 100 mg/liter; outline: as §1
[22] = system: Mycobacterium tuberculosis; assay: Antibacterial activity against Mycobacterium tuberculosis containing PZase Cys(138)>Tyr mutant assessed as at 100 mg/liter; outline: as §1
[23] = system: Mycobacterium tuberculosis; assay: Antibacterial activity against Mycobacterium tuberculosis containing PZase Gly(132)>Ala mutant assessed as at 100 mg/liter; outline: as §1
[24] = system: Mycobacterium tuberculosis; assay: Antibacterial activity against Mycobacterium tuberculosis containing PZase Gly(132)>Ser mutant assessed as at 100 mg/liter; outline: as §1
[25] = system: Mycobacterium tuberculosis; assay: Antibacterial activity against Mycobacterium tuberculosis containing pncA gene with GG insertion between nt 391 and 392 assessed as at 100 mg/liter; outline: as §1
[26] = system: Mycobacterium tuberculosis; assay: Antibacterial activity against Mycobacterium tuberculosis containing PZase Val(125)>Asp mutant assessed as at 100 mg/liter; outline: as §1
[27] = system: Mycobacterium tuberculosis; assay: Antibacterial activity against Mycobacterium tuberculosis containing PZase Val(125)>Phe mutant assessed as at 100 mg/liter; outline: as §1
[28] = system: Mycobacterium tuberculosis; assay: Antibacterial activity against Mycobacterium tuberculosis containing PZase Arg(123)>Pro mutant assessed as at 100 mg/liter; outline: as §1

`NC(=O)c1cnccn1` was tested, and the Activity [1] was “inactive”, the Activity [2] was “inactive” and the Activity [3] was “inactive”. For the same molecule, the Activity [4] was “inactive”, the Activity [5] was “inactive” and the Activity [6] was “inactive”. The Activity [7] was “inactive”, the Activity [8] was “inactive” and the Activity [9] was “inactive”. For the same molecule, the Activity [10] was “inactive”, the Activity [11] was “inactive” and the Activity [12] was “inactive”. The Activity [13] was “inactive”, the Activity [14] was “Active” and the Activity [15] was “Active”. The Activity [16] was “Active”, the Activity [17] was “inactive” and the Activity [18] was “inactive”. For the same molecule, the Activity [19] was “inactive”, the Activity [20] was “inactive” and the Activity [21] was “inactive”. For the same molecule, the Activity [22] was “inactive”, the Activity [23] was “inactive” and the Activity [24] was “inactive”. The Activity [25] was “inactive”, the Activity [26] was “inactive” and the Activity [27] was “inactive”. For the same molecule, the Activity [28] was “inactive”.
